Assay results: ChEMBL document CHEMBL1147105, “In vitro and in vivo activities of PD 0305970 and PD 0326448, new bacterial gyrase/topoisomerase inhibitors with potent antibacterial activities versus multidrug-resistant gram-positive and fastidious organism groups” (2007)

Legend:
Enterococcus faecalis [1] = experiment: Antibacterial activity against beta-lactamase positive Enterococcus faecalis; type: functional
In short: (§1)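 MIC by CLSI broth microdilution for nonfastidious organisms, in cation-adjusted Mueller-Hinton broth incubated at 35°C.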

Enterococcus faecium [2] = experiment: Antibacterial activity against Enterococcus faecium; type: functional
In short: (§2)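 Broth microdilution MIC per CLSI guidelines, incubated at 35°C. Cation-adjusted Mueller-Hinton broth for nonfastidious organisms and staphylococci. Streptococci tested in the same broth with 3% lysed horse blood. Anaerobes tested in supplemented Brucella broth inside an anaerobe chamber (5% CO2, 5% H2, 90% N2), read after 48 h. Strains were mainly recent clinical isolates with confirmed identity.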

Enterococcus faecium [3] = experiment: Antibacterial activity against VanA-resistant Enterococcus faecium; type: functional; in short: as §2
[4] = tested on: Enterococcus casseliflavus; experiment: Antibacterial activity against Enterococcus casseliflavus; type: functional
Enterococcus gallinarum = experiment: Antibacterial activity against Enterococcus gallinarum; type: functional
Listeria monocytogenes = experiment: Antibacterial activity against Listeria monocytogenes; type: functional
In short: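 Broth microdilution MIC following CLSI guidelines, in cation-adjusted Mueller-Hinton broth containing 3% lysed horse blood, incubated at 35°C. Clinical isolates with identity confirmed. Reported as MIC range, MIC50 and MIC90.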

Moraxella catarrhalis [5] = experiment: Antibacterial activity against beta-lactamase negative Moraxella catarrhalis; type: functional
Moraxella catarrhalis [6] = experiment: Antibacterial activity against beta-lactamase positive Moraxella catarrhalis; type: functional
Neisseria gonorrhoeae = experiment: Antibacterial activity against Neisseria gonorrhoeae; type: functional
In short: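 MIC by broth microdilution in gonococcal broth, incubated at 35°C in 5% CO2. Reported as MIC range, MIC50 and MIC90.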

Klebsiella aerogenes = experiment: Antibacterial activity against Enterobacter aerogenes; type: functional
In short: (§3)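 Broth microdilution MIC following CLSI guidelines, in cation-adjusted Mueller-Hinton broth, incubated at 35°C. Recent clinical isolates and reference strains, with identity confirmed by automated and standard microbiological methods. Results reported as MIC range, MIC50 and MIC90.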

Klebsiella pneumoniae [7] = experiment: Antibacterial activity against Klebsiella pneumoniae; type: functional; in short: as §3
Klebsiella pneumoniae [8] = experiment: Antibacterial activity against beta-lactamase positive Klebsiella pneumoniae; type: functional; in short: as §1
Proteus vulgaris = experiment: Antibacterial activity against Proteus vulgaris; type: functional; in short: as §3
Salmonella typhimurium = experiment: Antibacterial activity against Salmonella enterica serovar Typhimurium; type: functional, Salmonella enterica subsp. enterica serovar Typhimurium; in short: as §3
Shigella flexneri = experiment: Antibacterial activity against Shigella flexneri; type: functional; in short: as §3
Shigella sonnei = experiment: Antibacterial activity against Shigella sonnei; type: functional; in short: as §3
Serratia marcescens = experiment: Antibacterial activity against Serratia marcescens; type: functional; in short: as §3
[9] = tested on: Stenotrophomonas maltophilia; experiment: Antibacterial activity against Stenotrophomonas maltophilia; type: functional; in short: as §3
Actinomyces sp. = experiment: Antibacterial activity against Actinomyces sp.; type: functional
[10] = tested on: Peptostreptococcus anaerobius; experiment: Antibacterial activity against Peptostreptococcus anaerobius; type: functional
In short: (§4)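 Anaerobic broth microdilution MIC following CLSI guidelines, in supplemented Brucella broth. Run in an anaerobe chamber under 5% CO2, 5% H2 and 90% N2 at 35°C, and read after 48 h. Reported as MIC range, MIC50 and MIC90.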

Clostridium perfringens = experiment: Antibacterial activity against Clostridium perfringens; type: functional; in short: as §2
[11] = tested on: Fusobacterium necrophorum; experiment: Antibacterial activity against Fusobacterium necrophorum; type: functional; in short: as §4
Clostridioides difficile = experiment: Antibacterial activity against Clostridium difficile; type: functional; in short: as §4
Bacteroides fragilis = experiment: Antibacterial activity against Bacteroides fragilis; type: functional; in short: as §4
Alloiococcus otitis = experiment: Antibacterial activity against Alloiococcus otitidis; type: functional
In short: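 MIC by broth microdilution following CLSI guidelines, in cation-adjusted Mueller-Hinton broth with 3% lysed horse blood. Incubated at 35°C and read after 48 h. Reported as MIC range, MIC50 and MIC90.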

Streptococcus sanguinis = experiment: Antibacterial activity against Streptococcus sanguis; type: functional
In short: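 Broth microdilution MIC following CLSI guidelines, in cation-adjusted Mueller-Hinton broth with 3% lysed horse blood. Plates incubated at 35°C. Clinical isolates and reference strains, with identity confirmed by standard microbiological methods.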

Streptococcus pneumoniae [12] = experiment: Antibacterial activity against penicillin-intermediate resistant Streptococcus pneumoniae; type: functional; in short: as §2
Streptococcus pneumoniae [13] = experiment: Antibacterial activity against levofloxacin-resistant Streptococcus pneumoniae; type: functional; in short: as §2
Anaerococcus prevotii = experiment: Antibacterial activity against Peptostreptococcus prevotii; type: functional; in short: as §4
Prevotella bivia = experiment: Antibacterial activity against Prevotella bivia; type: functional; in short: as §4
[14] = tested on: Prevotella melaninogenica; experiment: Antibacterial activity against Prevotella melaninogenica; type: functional; in short: as §4
Prevotella sp. = experiment: Antibacterial activity against Prevotella sp.; type: functional; in short: as §4
Cutibacterium acnes = experiment: Antibacterial activity against Propionibacterium acnes; type: functional
Staphylococcus aureus = experiment: Antibacterial efficacy against methicillin-resistant Staphylococcus aureus SA1417 infected orally dosed CD1 mouse model; type: functional
In short: (§5)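 Sepsis model in female CD1 mice (6–8 weeks, 18–22 g). Lethal i.p. challenge (0.5 ml) at ≥100 median lethal doses. Streptococci were given in Todd-Hewitt broth; other organisms were given with 20% hog gastric mucin. A single oral gavage dose (0.5 ml, in 0.5% methylcellulose) was given at the time of challenge. The PD50 (mg/kg) was calculated by probit analysis.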

Enterococcus faecalis [15] = experiment: Antibacterial efficacy against Enterococcus faecalis MGH2 infected orally dosed CD1 mouse model; type: functional; in short: as §5
Streptococcus pneumoniae [16] = experiment: Antibacterial activity against Streptococcus pneumoniae SVI infected once daily orally dosed CD1 mouse; type: functional; settings: po, read-out: PD50
In short: (§6)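 Pneumonia model in CD1 mice (n = 8), anaesthetised with ketamine i.p. Intranasal instillation of 50 μl of broth culture (10^8–10^9 CFU/ml, OD600 0.70), confirmed by plate counts. Oral therapy began 24 h post-challenge. Dosing was either once daily for 1 day or twice daily for 3 days. The result was given as the PD50 (mg/kg).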

Streptococcus pneumoniae [17] = experiment: Antibacterial activity against quinolone-resistant Streptococcus pneumoniae SP4333 infected twice daily orally dosed CD1 mouse; type: functional; settings: po, read-out: PD50; in short: as §6
Salmonella enteritidis = experiment: Antibacterial activity against Salmonella enterica serovar Enteritidis; type: functional, Salmonella enterica subsp. enterica serovar Enteritidis; in short: as §3
[18] = tested on: Parabacteroides distasonis; experiment: Antimicrobial activity against Bacteroides distasonis; type: functional
In short: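 Anaerobic broth microdilution MIC following CLSI guidelines, in supplemented Brucella broth. Incubated at 35°C in a chamber under 5% CO2, 5% H2 and 90% N2. Read after 48 h.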

Question: `C[C@H]1COc2c(N3CCN(C)CC3)c(F)cc3c(=O)c(C(=O)O)cn1c23.C[C@H]1COc2c(N3CCN(C)CC3)c(F)cc3c(=O)c(C(=O)O)cn1c23.O` [LEVOFLOXACIN] was tested. Which MIC (Enterococcus faecalis [1]) did it give?
Answer: 0.5 µg/mL

Question: And the MIC50 (Enterococcus faecium [2])?
Answer: 32 µg/mL

Question: And the MIC90 (Enterococcus faecium [2])?
Answer: 64 µg/mL

Question: And the MIC50 (Enterococcus faecium [3])?
Answer: 64 µg/mL

Question: What about the MIC90 (Enterococcus faecium [3]) of the same compound?
Answer: 64 µg/mL

Question: What about the MIC50 [4] of the same compound?
Answer: 2 µg/mL

Question: What about the MIC90 [4] of the same compound?
Answer: 2 µg/mL

Question: And the MIC50 (Enterococcus gallinarum)?
Answer: 1 µg/mL

Question: And the MIC90 (Enterococcus gallinarum)?
Answer: 2 µg/mL

Question: What about the MIC50 (Listeria monocytogenes) of the same compound?
Answer: 1 µg/mL

Question: What about the MIC90 (Listeria monocytogenes) of the same compound?
Answer: 1 µg/mL

Question: What about the MIC50 (Moraxella catarrhalis [5]) of the same compound?
Answer: 0.03 µg/mL

Question: What about the MIC90 (Moraxella catarrhalis [5]) of the same compound?
Answer: 0.06 µg/mL

Question: And the MIC50 (Moraxella catarrhalis [6])?
Answer: 0.03 µg/mL

Question: And the MIC90 (Moraxella catarrhalis [6])?
Answer: 0.06 µg/mL

Question: And the MIC50 (Neisseria gonorrhoeae)?
Answer: 0.008 µg/mL

Question: And the MIC90 (Neisseria gonorrhoeae)?
Answer: 0.008 µg/mL

Question: And the MIC50 (Klebsiella aerogenes)?
Answer: 1 µg/mL

Question: And the MIC90 (Klebsiella aerogenes)?
Answer: 32 µg/mL

Question: And the MIC50 (Klebsiella pneumoniae [7])?
Answer: 0.06 µg/mL

Question: And the MIC90 (Klebsiella pneumoniae [7])?
Answer: 0.5 µg/mL

Question: What about the MIC50 (Klebsiella pneumoniae [8]) of the same compound?
Answer: 0.5 µg/mL

Question: What about the MIC90 (Klebsiella pneumoniae [8]) of the same compound?
Answer: 32 µg/mL

Question: And the MIC (Proteus vulgaris)?
Answer: 0.03 µg/mL

Question: And the MIC50 (Salmonella typhimurium)?
Answer: 0.03 µg/mL

Question: And the MIC90 (Salmonella typhimurium)?
Answer: 0.06 µg/mL

Question: What about the MIC50 (Shigella flexneri) of the same compound?
Answer: 0.03 µg/mL

Question: And the MIC90 (Shigella flexneri)?
Answer: 0.06 µg/mL

Question: What about the MIC50 (Shigella sonnei) of the same compound?
Answer: 0.03 µg/mL

Question: And the MIC90 (Shigella sonnei)?
Answer: 0.06 µg/mL

Question: What about the MIC50 (Serratia marcescens) of the same compound?
Answer: 0.125 µg/mL

Question: And the MIC90 (Serratia marcescens)?
Answer: 4 µg/mL

Question: And the MIC50 [9]?
Answer: 1 µg/mL

Question: What about the MIC90 [9] of the same compound?
Answer: 4 µg/mL

Question: And the MIC (Actinomyces sp.)?
Answer: 0.25 µg/mL

Question: What about the MIC [10] of the same compound?
Answer: 0.125 µg/mL

Question: What about the MIC90 (Clostridium perfringens) of the same compound?
Answer: 0.5 µg/mL

Question: What about the MIC [11] of the same compound?
Answer: 0.03 µg/mL

Question: And the MIC50 (Clostridioides difficile)?
Answer: 0.5 µg/mL

Question: And the MIC90 (Clostridioides difficile)?
Answer: 0.5 µg/mL

Question: And the MIC50 (Bacteroides fragilis)?
Answer: 4 µg/mL

Question: And the MIC90 (Bacteroides fragilis)?
Answer: 32 µg/mL

Question: And the MIC50 (Alloiococcus otitis)?
Answer: 0.25 µg/mL

Question: What about the MIC90 (Alloiococcus otitis) of the same compound?
Answer: 0.25 µg/mL

Question: What about the MIC50 (Streptococcus sanguinis) of the same compound?
Answer: 1 µg/mL

Question: What about the MIC90 (Streptococcus sanguinis) of the same compound?
Answer: 1 µg/mL

Question: What about the MIC50 (Streptococcus pneumoniae [12]) of the same compound?
Answer: 1 µg/mL

Question: What about the MIC90 (Streptococcus pneumoniae [12]) of the same compound?
Answer: 1 µg/mL

Question: And the MIC50 (Streptococcus pneumoniae [13])?
Answer: 16 µg/mL

Question: What about the MIC90 (Streptococcus pneumoniae [13]) of the same compound?
Answer: 16 µg/mL

Question: What about the MIC (Anaerococcus prevotii) of the same compound?
Answer: 0.125 µg/mL

Question: What about the MIC50 (Prevotella bivia) of the same compound?
Answer: 1 µg/mL

Question: And the MIC90 (Prevotella bivia)?
Answer: 2 µg/mL

Question: And the MIC50 [14]?
Answer: 1 µg/mL

Question: What about the MIC90 [14] of the same compound?
Answer: 2 µg/mL

Question: And the MIC50 (Prevotella sp.)?
Answer: 1 µg/mL

Question: And the MIC90 (Prevotella sp.)?
Answer: 2 µg/mL

Question: What about the MIC50 (Cutibacterium acnes) of the same compound?
Answer: 2 µg/mL

Question: And the MIC90 (Cutibacterium acnes)?
Answer: 64 µg/mL

Question: And the MIC (Staphylococcus aureus)?
Answer: 0.25 µg/mL

Question: And the MIC (Enterococcus faecalis [15])?
Answer: 1 µg/mL

Question: What about the ED50 (Streptococcus pneumoniae [16]) of the same compound?
Answer: 69 mg/kg

Question: And the ED50 (Streptococcus pneumoniae [17])?
Answer: > 200 mg/kg

Question: And the MIC50 (Salmonella enteritidis)?
Answer: 0.03 µg/mL

Question: And the MIC90 (Salmonella enteritidis)?
Answer: 0.06 µg/mL

Question: And the MIC50 [18]?
Answer: 8 µg/mL

Question: What about the MIC90 [18] of the same compound?
Answer: 32 µg/mL
